{
  "source": "paper PMC11452492",
  "about": "(Nature Communications, 2024)",
  "key": {"JNK1": {"molecular_target": "JNK1 (Homo sapiens, UniProt P45983)", "sequence (P45983 1-384 isoform P45983-3)": "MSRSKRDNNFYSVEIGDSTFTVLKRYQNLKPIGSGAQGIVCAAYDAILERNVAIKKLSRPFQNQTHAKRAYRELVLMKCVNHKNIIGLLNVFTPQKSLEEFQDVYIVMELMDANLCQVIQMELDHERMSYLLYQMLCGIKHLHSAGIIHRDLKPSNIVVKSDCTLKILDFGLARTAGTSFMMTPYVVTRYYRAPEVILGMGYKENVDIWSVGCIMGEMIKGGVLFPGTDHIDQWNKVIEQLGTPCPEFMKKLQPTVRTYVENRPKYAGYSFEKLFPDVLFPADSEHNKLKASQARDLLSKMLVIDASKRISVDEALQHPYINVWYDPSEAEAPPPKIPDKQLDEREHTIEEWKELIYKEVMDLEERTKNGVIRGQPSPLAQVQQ", "assay": "in vitro JNK1 PhALC kinase assay", "format": "biochemical"}, "[1]": {"tested_on": "JNK mediated c-Jun(Ser73) phosphorylation", "assay": "quantitative western blot p-c-Jun", "format": "cell-based, human", "method_in_brief": "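SH-SY5Y cells carry a Tet-ON-inducible MKK7–MLK3 kinase-domain chimera and were kept in DMEM F12 + 1% FBS. Cells received 2 or 3 μg/mL doxycycline together with test compound. Lysates were taken after 6 h (2 or 6 h in blots) for quantitative western blot of p-c-Jun(Ser73), with α-tubulin as load control. Normalized signal was fitted to a dose-response function for EC50. Blots are representative of two independent experiments.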"}, "JNK1 C116S mutant": {"molecular_target": "JNK1 C116S mutant (Homo sapiens, UniProt P45983, C116S)", "sequence (P45983 1-384 isoform P45983-3 C116S)": "as the sequence (P45983 1-384 isoform P45983-3) above, with C116S counted along it", "format": "binding", "conditions": "repeat experiment, 100, 300, 1000 nM on JNK C116S surface"}, "JNK1 WT": {"molecular_target": "JNK1 WT (Homo sapiens, UniProt P45983)", "sequence (P45983 1-384 isoform P45983-3)": "as the sequence (P45983 1-384 isoform P45983-3) above", "assay": "SPR kinetic binding, wild-type JNK1 surface"}, "[2]": {"tested_on": "p38-mediated MK2 phosphorylation", "assay": "phospho-MK2 western blot in HEK293T MKK6EE cells", "format": "cell-based, human", "conditions": "doxycycline, JNK inhibitors 3 μM", "method_in_brief": "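HEK293T MKK6EE cells allow p38-specific activation through doxycycline-inducible expression of constitutively active MKK6EE. Phospho-MK2 was read by western blot with a fluorescent secondary antibody and infrared imaging. α-Tubulin served as load control, and anti-FLAG monitored transgene expression.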"}, "[3]": {"tested_on": "JNK mediated c-Jun phosphorylation", "assay": "sorbitol stimulated c-Jun phosphorylation, western blot, HEK293T cells", "format": "cell-based, human", "conditions": "sorbitol 15 min, inhibitor 1 µM added 2 h before", "method_in_brief": "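HEK293T cells seeded at 50,000/well and grown to confluence (~24 h) in DMEM with 10% FBS, then serum-starved 16 h. Inhibitor in 50% DMSO added 2 h before 0.35 M sorbitol for 15 min; final DMSO 0.1%, with a DMSO-only control. Cells chilled on ice, pelleted, washed in cold PBS and lysed in SDS loading buffer. Lysates run on 10% Tris-glycine gels and blotted to nitrocellulose for phospho-JNK and phospho-c-Jun.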"}, "[4]": {"assay": "metabolic stability in rat primary hepatocytes", "format": "in vitro ADME", "method_in_brief": "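Hepatocytes were isolated from male Wistar rats by collagenase perfusion. Test compound from DMSO was added to 1 or 10 μM final (0.1% DMSO) in William's E:Ham's F12 (1:1) medium. Samples were taken at 0–240 min, quenched with ice-cold acetonitrile, and parent compound was quantified by LC-MS/MS. A cell-free medium control was included. Clint came from parent loss; ClH and extraction ratio were predicted from Clint, with cut-offs of 0.3 and 0.7.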"}, "[5]": {"assay": "stability in rat blood plasma", "format": "in vitro ADME", "conditions": "up to 120 min", "method_in_brief": "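Test compound from DMSO was added to male Wistar rat blood plasma at 1 or 10 μM final. Samples were taken at 0, 10, 20, 30, 60 and 120 min, quenched with ice-cold acetonitrile, and centrifuged. Parent compound was quantified by LC-MS/MS, and t1/2 was calculated from its decline.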"}, "[6]": {"assay": "LC-MS of GSH adduct formation", "format": "physicochemical", "conditions": "10 mM GSH, electrospray mass spectrometry", "method_in_brief": "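Mass analysis of glutathione adducts by LC-MS with electrospray ionisation. Linear gradient from 10% to 55% eluent B over 12 min, then 95% B, returning to 10% B by 18 min. Flow 0.4 ml/min, column at 40 °C. Source 350 °C, spray voltage 5500 V, declustering potential 80 V. Raw spectra deconvoluted to neutral molecular masses.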"}},
  "data": [
    {"smiles": "CC(=O)Nc1cccc(C(=O)Nc2ccc(Nc3nccc(-c4cccnc4)n3)c(C)c2)c1", "note": "[IN-8a]", "values": [
      {"measurement": "IC50", "setting": "JNK1", "result": "5.33 ± 0.232", "unit": "µM"}
    ]},
    {"smiles": "Cc1cc(NC(=O)c2cccc(NC(=O)/C=C/CN(C)C)c2)ccc1Nc1nccc(-c2cccnc2)n1", "note": "[JNK-IN-8]", "values": [
      {"measurement": "Western blot p-c-Jun(Ser73) EC50/IC50", "setting": "[1]; SH-SY5Y MKK7 ACT cells, 6 h DOX stimulation", "result": "~ 0.7 μM"},
      {"measurement": "effect on c-Jun(Ser73) phosphorylation", "setting": "[1]; SH-SY5Y MKK7 ACT, 2 or 6 h DOX, inhibitor 50 nM or 1 µM", "result": "can block c-Jun phosphorylation"},
      {"measurement": "k1, parallel measurement", "setting": "JNK1 C116S mutant", "result": 1492000, "unit": "M⁻¹ s⁻¹"},
      {"measurement": "k2, parallel measurement", "setting": "JNK1 C116S mutant", "result": 0.1676, "unit": "s⁻¹"},
      {"measurement": "k3, new experiment calculated with the newly determined k1, k2", "setting": "JNK1 WT; 1, 3, 15 nM on JNK WT surface", "result": 0.03454, "unit": "s⁻¹"},
      {"measurement": "k3, parallel measurement", "setting": "JNK1 WT; new experiment (for CA-IN-8: a, 15, 40, 70 nM) on JNK WT surface", "result": 0.03181, "unit": "s⁻¹"},
      {"measurement": "effect on p38-mediated MK2 phosphorylation", "setting": "[2]", "result": "do not affect"},
      {"measurement": "effect on c-Jun phosphorylation", "setting": "[3]", "result": "efficiently blocked JNK mediated c-Jun phosphorylation"},
      {"measurement": "hepatic extraction (class)", "setting": "[4]; cut-off 0.3 low/intermediate, 0.7 intermediate/high", "result": "low"},
      {"measurement": "in vivo hepatic clearance (ClH), predicted", "setting": "[4]; predicted from Clint measured in rat primary hepatocyte cultures", "result": 10.1, "unit": "mL/min/kg"},
      {"measurement": "half-life / stability in plasma", "setting": "[5]", "result": "stable"},
      {"measurement": "GSH adduct formation", "setting": "[6]", "result": "irreversible covalent adduct formation with GSH"}
    ]}
  ]
}
